Here are results for 5 compounds from ChEMBL document CHEMBL3758104, “Reinvestigating Old Pharmacophores: Are 4-Aminoquinolines and Tetraoxanes Potential Two-Stage Antimalarials?” (J Med Chem, 2016).

Structures are written as SMILES. Calls of active or inactive are those of the source. The calls are words filed in the database; no cut-off is given here.

For series [1], the system named is Plasmodium falciparum. As to the kind of experiment: Antimalarial activity against 4th to 5th gametocyte stage of Plasmodium falciparum 3D7elo1-pfs16-CBG99 assessed as inhibition of gametocyte viability by luciferase reporter gene assay. Format: functional, organism-based. In a few lines: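 Stage IV–V gametocytes of luciferase-expressing 3D7elo1-pfs16-CBG99 strain (CBG99 under pfs16 promoter); luciferase activity as viability read-out. Viability = 100×(treated−blank)/(untreated−blank), blank = 100 nM epoxomicin-treated sample. Epoxomicin and dihydroartemisinin as positive controls. IC50 from nonlinear regression of dose–response; mean of three experiments in duplicate.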

Series [2] deals with Mus musculus. As to the kind of experiment: Toxicity in Plasmodium berghei ANKA infected C57Bl6 mouse at 160 mg/kg/day, po administered for 3 days measured 2 times a day for 31 days. It counts as organism-based. Conditions: in vivo, 744 h.
Series [3] deals with Plasmodium berghei. As to the kind of experiment: Antimalarial activity against Plasmodium berghei ANKA infected in C57Bl6 mouse assessed as increase in survival rate at 80 mg/kg/day, po administered for day 3 to 5 by Thompson test. Format: functional, organism-based. The method in brief: (§1)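 Modified Thompson test: C57Bl6 female mice inoculated intraperitoneally on day 0 with 1×10^6 P. berghei ANKA-infected erythrocytes; compound suspended in 0.5% hydroxyethylcellulose–0.1% Tween 80, given orally once daily on days 3, 4 and 5 post infection. Parasitemia by Giemsa-stained thin tail-blood smears on days 0, 3, 6, 10, 13, 17, 20, 24, 27, 31. Cure = survival without parasitemia to day 31.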

Series [4] relates to Plasmodium berghei. The experiment in a line: Antimalarial activity against Plasmodium berghei ANKA infected in C57Bl6 mouse assessed as increase in cure rate at 80 mg/kg/day, po administered for day 3 to 5 by Thompson test. Format: functional, organism-based. The method in brief: as §1
Series [5] concerns Plasmodium berghei. As to the kind of experiment: Antimalarial activity against Plasmodium berghei ANKA infected in C57Bl6 mouse at 80 mg/kg/day, po measured on day 3 to 5 by Thompson test. Format: functional.
The subject of series [6] is Mus musculus. The experiment in a line: Toxicity in Plasmodium berghei ANKA infected C57Bl6 mouse at 80 mg/kg/day, po administered for 3 days measured 2 times a day for 31 days. Format: organism-based. Conditions: in vivo, 744 h.
Series [7] in a line: Selectivity index, ratio of IC50 for mouse RAW 264.7 cells to IC50 for chloroquine susceptible Plasmodium falciparum D6. Format: toxicity. The note with it: read-out: Ratio IC50.
For series [8], the system named is Plasmodium falciparum. The experiment in a line: Antimalarial activity against chloroquine-resistant Plasmodium falciparum W2 after 48 hrs by [3H]hypoxanthine incorporation assay. It counts as functional, organism-based. The method in brief:
(§2)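 P. falciparum D6 (Sierra I/UNC clone), W2 (Indochina I clone), TM91C235 (South-East Asian clone) cultured with compound; growth inhibition by [3H]hypoxanthine incorporation (modified Desjardins/Milhous method). Chloroquine, mefloquine, artemisinin as positive controls. IC50 in nM; technical triplicates, curve fits R2 0.96–1.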

A short description of series [9]: Half life in mouse liver microsomes at 1 uM by LC-MS/MS analysis. Format: ADME.
A further series relates to RAW264.7. As to the kind of experiment: Cytotoxicity against mouse RAW264.7 cells. It counts as cell-based.
Series [10] concerns Plasmodium falciparum. The experiment in a line: Antimalarial activity against chloroquine-susceptible Plasmodium falciparum D6 after 48 hrs by [3H]hypoxanthine incorporation assay. It counts as functional, organism-based. The method in brief: as §2
For series [11], the system named is Plasmodium falciparum. The experiment in a line: Antimalarial activity against mutidrug resistant Plasmodium falciparum TM91C235 after 48 hrs by [3H]hypoxanthine incorporation assay. It counts as functional, organism-based. In a few lines: as §2
Series [12] can be described thus: Half life in human liver microsomes at 1 uM by LC-MS/MS analysis. Format: ADME.
The test system of series [13] is Hepatocyte. As to the kind of experiment: Drug metabolism in human hepatocytes assessed as dihydroxylated metabolite formation at 1 uM after 60 mins by LC-MS/MS analysis. The note with it: 1 h. It counts as ADME, cell-based. The method in brief: (§3)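 Hepatocyte incubation of 1 μM compound at 37 °C, in duplicate. Supernatants analysed by LC-MS/MS, with SRM monitoring of phase I and II metabolites (oxidation, demethylation, dehydrogenation, glucuronidation, oxidation + glucuronidation).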

Another series relates to HepG2. The experiment in a line: Cytotoxicity against human HepG2 cells after 48 hrs by MTT assay. Format: cell-based. Conditions: HepG2, 48 h.
Series [14] can be described thus: Octanol-water partition coefficient, logP of the compound. Format: physicochemical.
Series [15] has as its system Hepatocyte. The experiment in a line: Drug metabolism in mouse hepatocytes assessed as monohydroxylated metabolite formation at 1 uM after 60 mins by LC-MS/MS analysis. Conditions: 1 h. Format: ADME, cell-based. In a few lines:
as §3

The nature of series [16]: Half life in mouse hepatocytes at 1 uM by LC-MS/MS analysis. It counts as ADME, cell-based, Hepatocyte. The method in brief: (§4)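 Cryopreserved human or mouse hepatocytes equilibrated for 30 min at 37 °C, then given 1 μM final compound in duplicate at 37 °C. Samples quenched at set times in ice-cold methanol with internal standards. Parent depletion by LC-MS/MS (MRM) as % of time zero, fitted to first-order decay. t1/2 = 0.693/k, and CLint derived from it. Verapamil and warfarin served as controls.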

For series [17], the system named is Plasmodium berghei. The experiment in a line: Antimalarial activity against Plasmodium berghei ANKA infected in C57Bl6 mouse at 40 mg/kg/day, po on days 3 to 5 by Thompson test. Format: functional.
The test system of series [18] is Plasmodium berghei. The experiment in a line: Antimalarial activity against sporozoite stage of Plasmodium berghei ANKA infected in C57BL/6J mouse assessed as reduction in liver parasite load at 80 mg/kg/, po administered for 3 days measured after 48 hrs by luciferase reporter gene assay relative to control. On the set-up: scale not given: the % may be the effect or the level left. It counts as functional. The method in brief:
(§5)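 C57BL/6J mice dosed by oral gavage (DMSO in sunflower oil) on three consecutive days: 24 h before, at, and 24 h after intravenous infection with luciferase-expressing P. berghei sporozoites. Controls got vehicle. Liver parasite load measured by in vivo luminescence 46–48 h after infection, after subcutaneous luciferin, expressed as % of controls. Two independent experiments.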

The test system of series [19] is Plasmodium berghei. As to the kind of experiment: Antimalarial activity against sporozoite stage of Plasmodium berghei ANKA infected in C57Bl/6J mouse assessed as reduction in liver parasite load at 50 mg/kg/, po administered for 3 days measured after 48 hrs by luciferase reporter gene assay relative to control. Format: functional. On the set-up: scale not given: the % may be the effect or the level left. The method in brief:
as §5

Series [20] has as its system Plasmodium berghei. The experiment in a line: Antimalarial activity against sporozoite stage of Plasmodium berghei infected in human Huh7 cells assessed as inhibition of parasite infection at 0.125 uM pre-incubated for 24 hrs followed by parasite infection measured after 48 hrs by bioluminescence assay. Conditions: Huh-7. It counts as functional.
Series [21] deals with Hepatocyte. The experiment in a line: Drug metabolism in mouse hepatocytes assessed as dihydroxylated metabolite formation at 1 uM after 60 mins by LC-MS/MS analysis. Format: ADME, cell-based. The note with it: 1 h. In a few lines: as §3
For series [22], the system named is Plasmodium berghei. As to the kind of experiment: Antimalarial activity against sporozoite stage of Plasmodium berghei infected in human Huh7 cells assessed as remaining parasite infection at 2 uM pre-incubated for 24 hrs followed by parasite infection measured after 48 hrs by bioluminescence assay. The note with it: Huh-7.
Series [23] can be described thus: Inhibition of beta hematin formation measured as hemin equivalent after 18 hrs. It counts as physicochemical. In a few lines: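 Hemin (16 mM in DMSO) mixed with compound at 0.125–5 mol equiv to hemin, plus water and 8 M acetate buffer pH 5.2, 25% DMSO final. Incubated 18 h at 37 °C. Pellet washed with DMSO, dissolved in 0.1 M NaOH, absorbance read at 405 nm (corrected at 670 nm) against a hemin calibration.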

Series [24] has as its system Hepatocyte. The experiment in a line: Drug metabolism in human hepatocytes assessed as monohydroxylated metabolite formation at 1 uM after 60 mins by LC-MS/MS analysis. It counts as ADME, cell-based. The note with it: 1 h. The method in brief:
as §3

Series [25] is described as follows: Intrinsic clearance in human hepatocytes assessed per 10^6 cells at 1 uM by LC-MS/MS analysis. It counts as ADME, cell-based, Hepatocyte. The note with it: read-out: CLH. The method in brief: as §4
Series [26] deals with Plasmodium berghei. As to the kind of experiment: Antimalarial activity against Plasmodium berghei ANKA infected in C57Bl6 mouse assessed as reduction of parasitemia at 10 to 20 mg/kg/day, po administered for day 3 to 5 by Thompson test. It counts as functional, organism-based. In a few lines: as §1
For series [27], the system named is Plasmodium berghei. As to the kind of experiment: Antimalarial activity against Plasmodium berghei ANKA infected in C57Bl6 mouse at 160 mg/kg/day, po measured on day 3 to 5 by Thompson test. Format: functional.
A short description of series [28]: Intrinsic clearance in mouse hepatocytes assessed per 10^6 cells at 1 uM by LC-MS/MS analysis. It counts as ADME, cell-based, Hepatocyte. The note with it: read-out: CLH. In a few lines:
as §4

The test system of series [29] is Plasmodium berghei. As to the kind of experiment: Antimalarial activity against Plasmodium berghei ANKA infected in po dosed C57Bl6 mouse administered on day 3 to 5 by Thompson test. It counts as functional. The method in brief:
as §1

Series [30] has as its system Hepatocyte. The experiment in a line: Half life in human hepatocytes at 1 uM by LC-MS/MS analysis. It counts as ADME, cell-based. The method in brief:
as §4

The test system of series [31] is Plasmodium berghei. The experiment in a line: Antimalarial activity against sporozoite stage of Plasmodium berghei infected in human Huh7 cells assessed as inhibition of parasite infection pre-incubated for 24 hrs followed by parasite infection measured after 48 hrs by bioluminescence assay. It counts as functional, organism-based. The note with it: Huh-7.
Series [32] relates to Hepatocyte. The experiment in a line: Metabolic stability in human hepatocytes assessed as compound remaining at 1 uM after 60 mins by LC-MS/MS analysis. Format: ADME, cell-based. The note with it: 2 h, in the assay text read “120 mins” for “60 mins”. The method in brief: as §4

For the compound `CC[C@H](C)[C@H](NC(=O)[C@H]([C@@H](C)CC)N(C)C(C)=O)C(=O)N[C@H](C(=O)N[C@@H](CC(C)C)C(=O)[C@@]1(C)CO1)[C@@H](C)O` [EPOXOMYCIN], in the series on Plasmodium falciparum [1], the IC50 worked out at 11.8 nM.
Take `Fc1ccc2scc(CNCCCNc3ccnc4cc(Cl)ccc34)c2c1`: the Activity result in the series on Mus musculus [2] is given as “Toxic”; with Mus musculus [6], “Non-toxic”. In addition, the outcome in the series on Plasmodium berghei [3] and in the series on Plasmodium berghei [4] was inactive. Moreover, the MST in the series on Plasmodium berghei [5] was 14 days.
With `CC(CNCC12CC3CC(CC(C3)C1)C2)Nc1ccnc2cc(Cl)ccc12` (centres undefined), the selectivity ratio in series [7] was 2900. Also, the IC50 in the series with Plasmodium falciparum [8] worked out at 3 nM; in the series with RAW264.7, 2900 nM; in the series with Plasmodium falciparum [10], 1 nM; with Plasmodium falciparum [11] it was 1 nM. Besides, the results for the half-life at 1 µM in series [9] and in series [12] were 10 min and 11 min, respectively.
For the compound `CC(CCNCC12CC3CC(CC(C3)C1)C2)Nc1c(F)cnc2cc(Cl)ccc12` (centres undefined), the Drug metabolism result with Hepatocyte [13], in the series with Hepatocyte [15], in the series on Hepatocyte [21] and in the series on Hepatocyte [24] was “metabolite_detected” throughout. Further, the IC50 in the series with HepG2 was found to be 3970 nM; with Plasmodium falciparum [8] it was 238 nM; in [23], 0.61 equiv; with Plasmodium falciparum [10], 135 nM; with Plasmodium berghei [31], 310 nM; in the series with Plasmodium falciparum [11], 197 nM. The same compound had a log partition coefficient (logP) in [14] of 3.25. In addition, the half-life at 1 µM worked out at 79 min in series [16], 21 min in [9] and 13 min in series [12]. The results for the MST in the series with Plasmodium berghei [17], with Plasmodium berghei [27] and with Plasmodium berghei [5] were 18.4 days, 26.2 days and above 31 days, respectively. In addition, the Activity with Plasmodium berghei [18] was 92%; in the series on Plasmodium berghei [19], 84%; with Mus musculus [2], “Non-toxic”; in the series on Plasmodium berghei [29] it was “Dose dependent effect”. Also, the inhibition at 0.125 µM in the series on Plasmodium berghei [20] worked out at 38%. Besides, in the series on Plasmodium berghei [22], the % infection at 2 µM amounted to 13%. Also, the figures for the hepatocyte CLint at 1 µM in series [25] and in series [28] were 8.9 µL/min/1e6 cells and 8.7 µL/min/1e6 cells, respectively. The outcome in the series on Plasmodium berghei [26] was inactive. The MCD with Plasmodium berghei [29] came out at 80 mg/kg/day. The compound further yielded a t1/2 with Hepatocyte [30] of 78 min. In the series on Hepatocyte [32], the Stability is reported as 32%.
For the compound `CC(CNc1ccnc2cc(Cl)ccc12)NCC12CC3CC(CC(C3)C1)C2` (centres undefined), in series [7], the selectivity ratio is 1890. Further, the IC50 with Plasmodium falciparum [8] was 10 nM; with RAW264.7, 3770 nM; in the series on Plasmodium falciparum [10] it was 2 nM; in the series with Plasmodium falciparum [11] it was 9 nM. The half-life at 1 µM is 10 min in series [9] and 13 min in [12].
